Compound activity as filed in PubChem BioAssay.
An excerpt weighted towards active compounds, which were near 1.5% of everything screened.
C8 TRAIL sens – caspase-8 TRAIL sensitization; NB7+C8 cells + TRAIL, ATPlite viability luminescence; inhibition (viability loss, TRAIL sensitization), % at 10 µM; 360,000 tested, 1% active;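 active = compounds causing at least 50% loss of cell viability in the single-dose screen, relative to plate controls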
PPC-1+TRAIL kill – PPC-1 cancer cell killing with TRAIL present. cell killing (% activity), % at 4 µM or 5 µM. AID 1443. 220,000 tested, 0.41% active. PPC-1 cells + TRAIL, ATPLite viability luminescence;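 active = cell killing above 50% in the first pass at 4 µM, then a duplicate retest at 5 µM averaging 50% or more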;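 also: plate controls were cells with TRAIL plus DMSO for no effect and medium-only wells lacking cells for full effect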
FLuc inh counter – inhibits firefly luciferase, flagging false hits in luciferase inhibition screens | P08659 | ATPLite firefly luciferase biochemical luminescence, 10 min | 200,000 tested, 1.5% active | inhibition, % at 10 µM | AID 1006;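 active = inhibition above about 50% when tested at 10 µM, limit read from the data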
Target sequence (P08659 whole entry, looked up): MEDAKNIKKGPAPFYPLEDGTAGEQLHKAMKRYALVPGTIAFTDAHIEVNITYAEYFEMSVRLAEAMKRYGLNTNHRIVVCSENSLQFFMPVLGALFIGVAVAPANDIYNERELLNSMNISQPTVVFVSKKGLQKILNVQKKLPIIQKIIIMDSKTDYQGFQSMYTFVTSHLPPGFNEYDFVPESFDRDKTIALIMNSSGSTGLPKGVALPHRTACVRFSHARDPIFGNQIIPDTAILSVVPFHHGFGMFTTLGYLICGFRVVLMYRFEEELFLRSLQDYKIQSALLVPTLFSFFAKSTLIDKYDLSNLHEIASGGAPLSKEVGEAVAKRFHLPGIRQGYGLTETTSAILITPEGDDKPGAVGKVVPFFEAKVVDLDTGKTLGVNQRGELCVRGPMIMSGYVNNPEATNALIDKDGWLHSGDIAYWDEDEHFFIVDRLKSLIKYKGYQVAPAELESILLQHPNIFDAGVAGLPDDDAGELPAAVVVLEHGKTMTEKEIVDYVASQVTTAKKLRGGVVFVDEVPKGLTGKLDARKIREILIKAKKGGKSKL
FLuc stim CS – affects firefly luciferase, flagging false hits in luciferase stimulation screens | 200,000 tested, under 10 active | P08659 | ATPlite luciferase biochemical, luminescence, 10 min; 0 = ATP-free wells, 1 = DMSO control | activation factor at 10 µM;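 active = luciferase activation factor, scaled between plate controls, of at least 2 with compound at 10 µM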
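System: cell-free luciferase reagent; medium: PBS as buffer for the ATP substrate; doses: test compounds dosed from 2 mM stocks in 100% DMSO; incubation: 10 min, room temperature; measured by: luminescence from luciferase reaction; read-out: luciferase activation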
An asterisk follows results filed as active; . = not tested or not shown.

SMILES	C8 TRAIL sens	PPC-1+TRAIL kill	FLuc inh counter	FLuc stim CS
O=C(CCl)Nc1ccccc1Sc1ccc(Cl)cc1	95*	-7	-6	1.1
Cc1c(C(=O)O/N=C(\N)c2ccccn2)cccc1[N+](=O)[O-]	75*	48	.	.
CC(C)(C)c1ccc(NC(=O)c2ccsc2)cc1	69*	37	.	.
CC1(C)CC(=O)c2sc(NC(=O)c3ccc4ncsc4c3)nc2C1	25	16	55*	0.5
CCN(CC)S(=O)(=O)c1ccc(SCC(=O)c2c(N)n(C3CC3)c(=O)[nH]c2=O)nc1	19	.	.	.
CN(C)c1cc(Nc2ccc(O)cc2)c([N+](=O)[O-])c2nonc12	-6	0	.	.
O=C(N/N=C\c1ccc(Cl)s1)c1ccc(Cn2cccn2)o1	-1	-11	2	1
Cc1ccc(NC(=O)c2cnn(-c3ccccc3)c2C)cc1	45	.	.	.
O=C(O)/C=C\C(=O)NNC(=O)c1cc(-c2ccccc2)n[nH]1	7	-9	.	.
CC(=O)c1cnc2nc(SCc3cccc(C)c3)nn2c1C	2	.	.	.
COc1ccc(S(=O)(=O)N2CCC(C(=O)NCCC3=CCCCC3)CC2)cc1C	54*	27	-2	1
Cc1ccccc1CN1C[C@H]2CON(C)[C@H]2C[C@H]1c1cccc(Br)c1	1	.	.	.
Oc1c(CNc2ccccc2)cc(COCc2ccccc2)c2cccnc12	7	.	.	.
CC1CCC(C(C)C)C(OC(=O)Cn2c(-c3ccc(Cl)cc3)[n+](C)c3ccccc32)C1 (stereo unspecified)	51*	49	.	.
COc1cccc(CNC(=O)c2ccc(S(=O)(=O)N3CCCCC3)cc2)c1	-12	.	.	.
Cc1nc2ccc(N)cc2c(=O)n1Cc1ccc(Cl)cc1	-9	47	0	1
O=C(ONC1=NCCCCC1)c1ccc(Cl)cc1	83*	-2	-5	1.1
O=C(O)COn1c(-c2ccc(Cl)cc2)nc2ccc(Cl)cc21	17	34	27	0.7
O=c1[nH]c(C2CCN(S(=O)(=O)/C=C/c3ccccc3)CC2)nc2c1nnn2Cc1ccccc1	5	.	.	.
COc1ccc(C(=O)Nc2cnc(NC(=O)c3cccs3)cc2C)cc1	7	.	.	.
CN(C)c1ccc(/C=N/NC(=O)c2ccccn2)cc1	66*	28	.	.
COc1ccc(CC(C)Nc2cccc(SC)c2)cc1 (stereo unspecified)	3	.	.	.
C(=N\NC1=Nc2cccc3cccc1c23)/c1cccnc1	27	24	60*	0.4
N/C(=N\OC(=O)CCC1CCCC1)c1ccc(Br)cc1	0	.	.	.
CCOC(=O)c1sc(NC(=O)Nc2cccc(Cl)c2)cc1C	55*	18	46	0.5
SMILES	C8 TRAIL sens	PPC-1+TRAIL kill	FLuc inh counter	FLuc stim CS
Cc1ccc2nc(-c3ccc(NC(=O)COC(=O)c4ccc([N+](=O)[O-])o4)cc3)sc2c1	71*	51*	47	0.5
O=c1[nH]c(/C=C/c2ccccc2Cl)nc2ccccc12	64*	.	.	.
O=C(Cc1cccc(C(F)(F)F)c1)NCC(=O)Nc1cc(Cl)ccc1Cl	11	.	.	.
NNc1nc(-c2ccccc2)nc2sc3c(c12)CCCC3	64*	21	84*	0.2
O=C(O)CCC(=O)Nc1ccc(N=Nc2ccccc2)cc1	-2	25	18	0.8
Cc1ccc(N2C(N)=NC(N)=NC2(C)C)c(C)c1	72*	-30	-3	1
Cc1ccc(S(=O)(=O)N2CCN(C(=O)C(O)c3ccccc3)CC2)cc1 (stereo unspecified)	-3	.	.	.
CC(=O)Nc1cc2nn(-c3ccccc3)nc2cc1C	46	.	.	.
O=C(/C=C/Nc1ccc(F)cc1)c1cccs1	61*	.	.	.
Cc1ccccc1OCC(O)CNC1CCC(NCC(O)COc2ccccc2C)CC1 (stereo unspecified)	93*	.	.	.
Cc1ccc(C(=O)COC(=O)c2cccs2)cc1	40	15	92*	0.1
Cc1nnsc1C(=O)N1CCCC(N2CCN(c3ccc(F)cc3)CC2)C1 (stereo unspecified)	-7	.	.	.
CN(C)c1ccc(C=Cc2nccc3ccccc23)cc1	20	.	.	.
Cc1cccc(C(=O)OCC(=O)c2ccc3c(c2)OCCO3)c1O	36	.	.	.
C(=Cc1cnc2ccccc2n1)c1ccc2c(c1)OCO2	86*	.	.	.
Cc1[nH]nc(C(F)(F)F)c1N=NN1CCOCC1	78*	.	.	.
COC1=CC(=O)c2c(ccc3ncnc(N)c23)C1=O	92*	.	.	.
Cc1ccc2nc(-c3ccc(SCC(=O)Nc4ccc5c(c4)OCCO5)nc3)[nH]c2c1	46	46	62*	0.4
c1ccc(-c2noc(-c3ccccc3-c3ccccc3)n2)cc1	0	6	-4	1
CC(C)n1c(CN(C)c2ccccc2)nc2ccccc21	9	.	.	.
Cc1ccc(NC(=O)C(=O)NCc2ccc(/C=N/NC(=O)c3c(C)nc4ccccn34)o2)cc1	37	24	73*	0.3
Nc1nc(SCC(=O)NC2CCCCC2)n[nH]1	19	.	.	.
N#Cc1ccc(CN2CCN(C(=O)CCNS(=O)(=O)c3ccc(F)c(Cl)c3)CC2)cc1	-2	.	.	.
COc1cccc(Cn2c(NCc3cccnc3)nc3c2c(=O)n(C)c(=O)n3C)c1	82*	39	4	1
COc1ccc2nc3cc(Cl)ccc3c(Nc3ccc(O)c(CN4CCN(C)CC4)c3)c2c1	74*	.	.	.
SMILES	C8 TRAIL sens	PPC-1+TRAIL kill	FLuc inh counter	FLuc stim CS
CCc1nnc(NC(=O)c2ccc(OC)cc2)s1	8	31	83*	0.2
O=C(NCCN1CCOCC1)NC1(C(F)(F)F)Oc2ccc(Cl)cc2O1 (stereo unspecified)	52*	15	-2	1
Cc1ccc(C(=O)Nc2ccc(Cl)cc2C(F)(F)F)c(Cl)c1	14	7	26	0.7
COc1ccc2[nH]c(-c3ccc(C)cc3)cc(=O)c2c1	85*	73*	93*	0.1
COc1ccc(N/C=C\C(=O)c2ccc3ccccc3c2)cc1	23	.	.	.
CC(=O)Nc1ccc(NC(=O)COc2ccc3c(c2)CCC3)cc1	-3	22	-2	1
c1ccc(-c2nnc(CN3CCC4(CC3)OCCO4)o2)cc1	6	12	-4	1
O=c1c2ccccc2nc(N/N=C/c2c(O)ccc3ccccc23)n1O	71*	21	88*	0.1
O=C(COC(=O)c1cccs1)c1ccc2ccccc2c1	-6	28	37	0.6
Fc1cccc2sc(Nc3nnc(-c4ccco4)o3)nc12	41	22	68*	0.3
O=C(N/N=C/C1CC=CCC1)c1ccc(Cl)cc1O (stereo unspecified)	-14	-5	55*	0.4
O=C(O)CN1C(=O)/C(=C/C=C/c2ccccc2)SC1=S	34	33	79*	0.2
COc1cc(/C=N/NC(=S)N/N=C/c2cc(OC)c(OC)c(OC)c2)cc(OC)c1OC	16	-1	68*	0.3
CC(C)(C)C1CCc2sc(C(=O)NNC(=O)CCl)cc2C1 (stereo unspecified)	88*	15	57*	0.4
CN(C)c1ccc(/C=C2/SC(=O)N(CCN=C3NS(=O)(=O)c4ccccc43)C2=O)cc1	-3	26	4	1
Cc1cc(/C=N/NC(=O)c2ccccn2)c(C)n1-c1cccc([N+](=O)[O-])c1	-2	20	11	0.9
O=C(c1cc(C2CC2)nc2ccccc12)N1N=C(C(F)F)CC1(O)C(F)F (stereo unspecified)	-10	-2	-2	1
CN(CCOc1ccccc1)C(=O)c1ccc2c(c1)OCO2	-4	.	.	.
